Results taken from PMC4467258 (Clinical Pharmacology in Drug Development, 2014).
In brackets after ≈: the same amount, converted by molar mass. Several values for one entry are separate records, joined by “and”; a condition that tells them apart may be missing. Equal entries are not always repeated. Where two headings read alike, the source gives them in different places. Marks after values point to notes of the source that are not given here.

Tests used:
[1] = assay type: in vivo, human; conditions: for AUC(0-inf): AUC0−∞; for Tmax: median (range)
In short: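 Open-label, randomized 4-period crossover in healthy adults (18–65 y, ≥40 kg). Each received single 1500-mg free-base-equivalent doses: 60-min IV mesylate infusion, tablet fasted or after a 490-calorie moderate-fat meal, and oral mesylate solution fasted, with 3-day washouts. Plasma sampled predose to 72 h; LC-MS/MS (5–5000 ng/mL). Noncompartmental analysis; bioavailability from oral vs IV AUC0−∞; log-transformed mixed-effects model; CVw from residual MSE.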

Safety and tolerability = assay type: in vivo, human
In short: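 Open-label, randomized, 4-period balanced crossover in healthy adults (18–65 years, ≥40 kg; women of non-childbearing potential only). Single 1500-mg (free base equivalent) dose of test compound (peptide deformylase inhibitor) as IV mesylate salt solution, 60-minute infusion, fasted; 3-day washout between periods. Safety from observed AEs and changes over time in hematology, clinical chemistry, urinalysis, vital signs and ECGs, summarized descriptively.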

Solubility = assay type: physicochemical
[2] = Biopharmaceutics Classification System characteristics; assay type: physicochemical; conditions: high permeability and poor solubility; no official regulatory decision yet
[3] = cited from earlier work
[4] = Fed to fasted, free base tablet
[5] = human, plasma, oral, 1500 mg, mean (SD), 1500-mg free base tablet, fasted state
[6] = human, plasma, po, 1500 mg, mean (SD), 1500-mg oral MS solution, fasted state

SMILES: Cc1nc(NNC(=O)[C@H](CC2CCCC2)CN(O)C=O)c(F)c(N2CCN3CCOC[C@@H]3C2)n1 [GSK1322322]
- Relative bioavailability, ratio of geometric least square mean Cmax (90% CI) ([1]; Fasted to MS): 0.57 (0.48, 0.69)
- Tmax estimated median difference (90% CI) ([1]; Fasted to MS): 0.13 (0.00, 0.37) ^c h
- Relative bioavailability, ratio of geometric least square mean AUC0−∞ (90% CI) ([1]; Fasted to MS (free base tablet fasted vs oral MS solution)): 0.62 (0.56, 0.69)
- Relative bioavailability, ratio of geometric least square mean Cmax (90% CI) ([1]; Fed to MS): 0.57 (0.47, 0.68)
- Tmax estimated median difference (90% CI) ([1]; Fed to MS): 0.99 (0.63, 1.74) ^d h
- Relative bioavailability, ratio of geometric least square mean AUC0−∞ (90% CI) ([1]; Fed to MS (free base tablet fed vs oral MS solution)): 0.84 (0.76, 0.94)
- Food effect, ratio of geometric least square mean AUC0−∞ (90% CI) [1, 4]: 1.36 (1.22, 1.51)
- Food effect, ratio of geometric least square mean Cmax (90% CI) [1, 4]: 0.99 (0.82, 1.18)
- Tmax estimated median difference (90% CI) [1, 4]: 0.88 (0.50, 1.25) ^e h
- Relative bioavailability ([1]; free base tablet after a meal vs fasted state): 136%
- Absolute bioavailability, ratio of geometric least square mean AUC0−∞ (90% CI) ([1]; free base tablet fasted vs IV, 1500 mg): 0.57 (0.51, 0.63)
- Relative bioavailability ([1]; free base tablet fasted vs oral mesylate salt solution fasted): 62%
- Absolute bioavailability, ratio of geometric least square mean AUC0−∞ (90% CI) ([1]; free base tablet fed vs IV, 1500 mg): 0.77 (0.69, 0.86)
- Relative bioavailability ([1]; free base tablet fed vs oral mesylate salt solution fasted): 84%
- Increase in AUC0−∞ with food ([1]; free base tablet, fed vs fasted state, moderate-fat/calorie meal): 36%
- Vd ([1]; human, plasma, iv, 1500 mg): 69.2 L
- clearance ([1]; human, plasma, iv, 1500 mg): 367 mL/min
- AUC(0-inf) ([1]; human, plasma, iv, 1500 mg, mean (SD), 1500-mg IV MS solution, 60-minute infusion): 75.4 µg·h/mL
- Cmax ([1]; human, plasma, iv, 1500 mg, mean (SD), 1500-mg IV MS solution): 28.6 µg/mL
- Tmax ([1]; human, plasma, iv, 1500 mg, 1500-mg IV MS solution): 1 h
- half-life ([1]; human, plasma, iv, 1500 mg, t1/2, mean (SD), 1500-mg IV MS solution): 10.3 h
- AUC(0-inf) [1, 5]: 46.1 µg·h/mL
- AUC(0-inf) ([1]; human, plasma, oral, 1500 mg, mean (SD), 1500-mg free base tablet, fed state (moderate-fat/calorie meal)): 58.9 µg·h/mL
- Cmax [1, 5]: 17.1 µg/mL
- Cmax ([1]; human, plasma, oral, 1500 mg, mean (SD), 1500-mg free base tablet, fed state): 15.5 µg/mL
- Tmax ([1]; human, plasma, oral, 1500 mg, 1500-mg free base tablet, fasted state): 0.5 h
- Tmax ([1]; human, plasma, oral, 1500 mg, 1500-mg free base tablet, fed state): 1.5 h
- half-life ([1]; human, plasma, oral, 1500 mg, t1/2, mean (SD), 1500-mg free base tablet, fasted state): 9.4 h
- half-life ([1]; human, plasma, oral, 1500 mg, t1/2, mean (SD), 1500-mg free base tablet, fed state): 8.7 h
- half-life ([1]; human, plasma, other: IV or oral, 1500 mg, t1/2, range of means after single-dose IV or oral administration): 8.7 to 10.3 h
- AUC(0-inf) [1, 6]: 69.7 µg·h/mL
- Cmax [1, 6]: 25.8 µg/mL
- Tmax ([1]; human, plasma, po, 1500 mg, 1500-mg oral MS solution, fasted state): 0.5 h
- half-life ([1]; human, plasma, po, 1500 mg, t1/2, mean (SD), 1500-mg oral MS solution, fasted state): 9.6 h
- Varea ([1]; mean (SD), 1500-mg IV MS solution): 317.2 (131.5) L
- CL/F ([1]; mean (SD), 1500-mg free base tablet, fasted state): 42.6 (26.6) L/h
- CL/F ([1]; mean (SD), 1500-mg free base tablet, fed state): 28.4 (9.0) L/h
- CL/F ([1]; mean (SD), 1500-mg oral MS solution, fasted state): 23.8 (7.3) L/h
- Absolute bioavailability, ratio of geometric least square mean AUC0−∞ (90% CI) ([1]; oral MS solution fasted vs IV, 1500 mg): 0.92 (0.82, 1.02)
- CVw (within coefficient of variation) of AUC0−∞ ([1]; pooled across regimens): 22%
- CVw (within coefficient of variation) of Cmax ([1]; pooled across regimens): 39% and 38.7%
- Withdrawal because of a drug-related AE (bronchospasm) (Safety and tolerability; IV 1500 mg, period 3): One volunteer was withdrawn
- Vital signs, chemistry, or hematology data (Safety and tolerability; all treatments): No apparent trends or changes from baseline
- Intensity of adverse events (Safety and tolerability; all treatments, single 1500-mg doses): mild-to-moderate
- Volunteers with an AE per treatment (Safety and tolerability; range across the four treatments): 42–65%
- solubility (Solubility; fasted state-simulated intestinal fluid, pH 6.5, fassif): ~0.5 mg/mL (≈ 1.04 mM)
- solubility (Solubility; pH 3.5): 40 mg/mL (≈ 83.4 mM)
- Biopharmaceutics Classification System class [2]: Class 2
- Relative bioavailability fed vs fasted ([3]; free base tablet 1000 mg): 119%
- Cmax ([3]; single 1500-mg IV dose, first-time-in-human IV study): 25.5 µg/mL
- Absolute bioavailability ([3]; tablet formulation 1500 mg, previous phase I study): 56%
